The target in data set [1] is Voltage-gated inwardly rectifying potassium channel KCNH2 (Homo sapiens, UniProt Q12809). Nature of the data set: Inhibition of human ERG.
In the next data set the target is Cytochrome P450 2C8 (Homo sapiens, UniProt P10632). Kind of data set: Drug metabolism assessed as CYP2C8 (unknown origin) mediated metabolism. Format: ADME.
The test system of data set [2] is AMO1. Nature of the data set: Antitumor activity against human AMO1 xenografted in CB-17 SCID mouse assessed as tumor growth inhibition at 12.5 mg/kg, iv administered weekly for upto week 4 measured post last dose measured on day 10. The format is functional. Conditions: time 4 weeks, read-out: TGI. The method, boiled down: (§1)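 Female CB-17 SCID mice, 6−7 weeks old. 5 × 10⁶ AMO-1 cells in growth medium/Matrigel 50:50 injected subcutaneously in the right flank. Randomised at about 200 mm³, n = 8 to 10 per group. Dosed iv in 20% HPbCD–25 mM HCl, daily for 5 days or weekly for 4 weeks. Calipers 2−3 times weekly; volume = length × width²/2. TGI computed from median change in volume versus control; delay judged at median volume 500 mm³.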
A general note: A xenograft is tissue or cells of one species grown in another, often human tumour cells in immunodeficient mice.

Data set [3] deals with AMO1. Nature of the data set: Antitumor activity against human AMO1 xenografted in CB-17 SCID mouse assessed as maximum tumor growth inhibition at 3.125 mg/kg, iv administered for 5 consecutive days measured post-last dose. Details: scale not given: the % may be the effect or the level left. The format is functional. Conditions: time 5 day. The gist of the method: as §1
A further data set concerns SUD4. Nature of the data set: Antiproliferative activity against human SU-DHL4 assessed as reduction in cell viability incubated for 3 days by Cell Titer Blue assay. The format is functional, cell-based. Conditions: time 3.0 day. A general note: Resazurin is reduced to fluorescent resorufin, in cell work by metabolically active cells.
The subject of another data set is OCI-Ly7. Kind of data set: Antiproliferative activity against human OCI-LY7 assessed as reduction in cell viability incubated for 3 days by Cell Titer Blue assay. The format is functional, cell-based. Conditions: time 3.0 day.
The subject of the next data set is MOLM-13. Nature of the data set: Antiproliferative activity against human MOLM13 assessed as reduction in cell viability incubated for 3 days by Cell Titer Blue assay. The format is functional, cell-based. Conditions: time 3.0 day.
The next data set has as its system PL21. Kind of data set: Antiproliferative activity against human PL21 assessed as reduction in cell viability incubated for 3 days by Cell Titer Blue assay. The format is functional. Conditions: time 3.0 day.
Data set [4] deals with THP-1. Nature of the data set: Induction of apoptosis in Bax/Bak knockout human THP1 cells at 1 to 3000 nM incubated for 2 hrs by annexin-V-FITC and propidium iodide staining based by flow cytometry. The format is functional, cell-based. Conditions: dose 1-3000 nM. The method, boiled down:
(§2)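 THP-1 cells, wild type or CRISPR BAX/BAK knockout (verified by Western blot), were treated for 2 h. They were washed in binding buffer (10 mM Hepes, 140 mM NaCl, 2.5 mM CaCl₂) and stained with annexin V-FITC and PI for 15 min at 20 °C in the dark. 10⁴ cells per sample were read by flow cytometry. Apoptotic plus necrotic cells were normalised to total cells. Two biological replicates; DMSO control.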

Data set [5] deals with THP-1. Nature of the data set: Induction of apoptosis in human THP1 cells incubated for 2 hrs by annexin-V-FITC and propidium iodide staining based by flow cytometry. The format is functional, cell-based. The method, boiled down: as §2
On the technique in general: In flow cytometry, cells or beads pass a laser one at a time.

The target in data set [6] is Apoptosis regulator Bcl-2 (Homo sapiens) (UniProt P10415). Kind of data set: Displacement of Bak BH3 domain from FLAG-tagged Bcl-2 (unknown origin) expressed in human Hela cells at 30 to 300 nM incubated for 2 hrs by immunoprecipitation assay. Format: cell-based. Conditions: dose 30-300 nM. The method, boiled down:
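HeLa cells in DMEM with 10% FCS were transiently transfected with Flag-tagged Mcl-1, Bcl-xL or Bcl-2 vectors. 24 h later they were treated for 2 h and lysed (Hepes pH 7.5, 150 mM KCl, MgCl₂, EDTA, 0.4% Triton X100). Cleared lysates were immunoprecipitated with anti-Flag M2 beads. Inputs and IPs were immunoblotted for endogenous Bax, Bak and Flag.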

For data set [7], the system named is AMO1. Kind of data set: Antitumor activity against human AMO1 cells xenografted in CB-17 SCID mouse assessed as time to reach tumor volume of 500 mm3 at […] mg/kg, iv administered as bolus dose for 5 consecutive days. Format: functional. Conditions: time 5 day.
Data set [8] has as its system AMO1. Kind of data set: Antitumor activity against human AMO1 cells xenografted in CB-17 SCID mouse assessed as maximum tumor growth inhibition at […] mg/kg, iv administered as bolus dose for 5 consecutive days measured on day 4 relative to control. The format is functional. Details: scale not given: the % may be the effect or the level left. Conditions: time 5 day.

Activity calls are given as the source filed them. The rule behind the calls is not given here. Some results are limits rather than exact numbers.

One may read the IC50 as the concentration needed to halve the response being measured.

Sequence of Voltage-gated inwardly rectifying potassium channel KCNH2 (Q12809 whole entry): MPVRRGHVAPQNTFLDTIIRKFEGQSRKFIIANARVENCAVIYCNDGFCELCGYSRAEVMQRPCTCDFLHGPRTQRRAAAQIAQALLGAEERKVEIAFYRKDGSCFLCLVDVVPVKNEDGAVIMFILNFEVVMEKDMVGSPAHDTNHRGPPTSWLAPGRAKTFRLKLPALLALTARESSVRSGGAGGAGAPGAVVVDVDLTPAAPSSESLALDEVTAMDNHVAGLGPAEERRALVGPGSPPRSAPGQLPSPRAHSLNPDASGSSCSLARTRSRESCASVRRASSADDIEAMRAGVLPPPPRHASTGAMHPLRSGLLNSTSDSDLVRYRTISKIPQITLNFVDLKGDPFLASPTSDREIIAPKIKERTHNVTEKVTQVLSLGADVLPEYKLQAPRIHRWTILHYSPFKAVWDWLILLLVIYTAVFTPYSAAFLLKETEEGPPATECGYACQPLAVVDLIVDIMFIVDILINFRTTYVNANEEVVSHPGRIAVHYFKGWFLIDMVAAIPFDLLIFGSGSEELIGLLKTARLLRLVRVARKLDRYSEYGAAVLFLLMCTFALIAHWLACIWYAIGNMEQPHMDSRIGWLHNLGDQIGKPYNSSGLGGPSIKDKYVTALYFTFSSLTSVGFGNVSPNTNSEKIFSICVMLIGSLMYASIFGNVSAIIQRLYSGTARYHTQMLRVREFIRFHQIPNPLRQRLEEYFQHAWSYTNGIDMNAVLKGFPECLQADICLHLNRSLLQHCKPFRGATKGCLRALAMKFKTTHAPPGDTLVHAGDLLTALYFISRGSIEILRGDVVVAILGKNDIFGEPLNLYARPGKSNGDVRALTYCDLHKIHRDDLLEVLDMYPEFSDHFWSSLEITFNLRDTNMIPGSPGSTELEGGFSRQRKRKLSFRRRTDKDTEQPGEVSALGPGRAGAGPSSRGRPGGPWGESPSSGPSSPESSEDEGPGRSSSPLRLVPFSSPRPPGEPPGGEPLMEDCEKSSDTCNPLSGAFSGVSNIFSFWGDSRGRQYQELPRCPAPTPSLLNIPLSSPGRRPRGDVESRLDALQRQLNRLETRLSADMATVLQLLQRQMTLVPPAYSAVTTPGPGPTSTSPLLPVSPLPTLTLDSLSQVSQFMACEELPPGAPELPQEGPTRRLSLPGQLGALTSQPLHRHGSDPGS
Sequence of Cytochrome P450 2C8 (P10632 whole entry): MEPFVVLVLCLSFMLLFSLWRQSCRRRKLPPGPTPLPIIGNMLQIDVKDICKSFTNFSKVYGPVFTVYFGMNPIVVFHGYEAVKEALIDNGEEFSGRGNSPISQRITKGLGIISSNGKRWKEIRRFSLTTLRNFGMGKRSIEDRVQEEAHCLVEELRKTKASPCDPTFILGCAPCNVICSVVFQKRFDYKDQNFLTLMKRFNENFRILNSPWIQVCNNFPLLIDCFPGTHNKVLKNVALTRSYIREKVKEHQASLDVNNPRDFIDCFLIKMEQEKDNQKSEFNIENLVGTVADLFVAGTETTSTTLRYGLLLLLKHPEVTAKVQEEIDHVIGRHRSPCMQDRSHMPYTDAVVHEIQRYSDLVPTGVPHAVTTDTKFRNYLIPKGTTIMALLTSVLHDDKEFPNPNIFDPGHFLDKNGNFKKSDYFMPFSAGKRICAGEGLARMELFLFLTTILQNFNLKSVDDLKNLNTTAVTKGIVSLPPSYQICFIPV
Sequence of Apoptosis regulator Bcl-2 (Homo sapiens) (P10415 whole entry, the tested form may be a part): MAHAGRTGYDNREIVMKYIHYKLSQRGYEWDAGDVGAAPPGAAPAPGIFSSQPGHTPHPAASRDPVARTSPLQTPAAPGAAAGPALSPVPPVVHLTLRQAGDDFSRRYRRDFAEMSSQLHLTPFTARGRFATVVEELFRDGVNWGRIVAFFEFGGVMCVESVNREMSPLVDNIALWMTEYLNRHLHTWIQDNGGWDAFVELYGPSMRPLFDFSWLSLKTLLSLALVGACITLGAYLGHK

In the case of `COc1ccccc1-c1nccc(COc2ccccc2C[C@@H](Oc2ncnc3sc(-c4ccc(F)cc4)c(-c4ccc(OCCN5CCN(C)CC5)c(Cl)c4C)c23)C(=O)O)n1`, the IC50 in [1] was more than 3 µM. The Drug metabolism result on Cytochrome P450 2C8 is listed as “Metabolite_Detected”. The inhibition in vivo at 12.5 mg/kg in the data set on AMO1 [2] stood at 108%. The results for the Activity with AMO1 [3], in the data set with THP-1 [5] and in the data set on AMO1 [8] were 89.1%, “Dose-dependent effect” and 189.5%, respectively. In addition, the result in the data set on SUD4, with OCI-Ly7, in the data set with MOLM-13 and with PL21 was Active. For the same compound, the result (in the data set with THP-1 [4]; in data set [6]) was inactive. Besides, in the data set with AMO1 [7], the Time is 38 days.
